Screening data as filed in PubChem BioAssay.
An excerpt weighted towards active compounds, which were near 5.1% of everything screened.
STAT3 act – activators of IL-6 induced STAT3 signaling | U3A cells, IL-6 STAT3-luciferase reporter, luminescence; 100% = signal with IL-6 EC80 alone | activation (% of control), % at 5.6 µM | 190,000 tested, 0.91% active | AID 871;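 active means activation above the screen-wide mean of compound activation plus 3 SD, cut at about 130% in these data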
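Assay system – human STAT1-deficient U3A cells with stable STAT3-luciferase reporter · Also added – IL-6 (33 ng/mL) · Schedule – compound 1 h, then IL-6 6 h at 37 °C · Technique – reporter luminescence signal · Evaluation – % activation versus median of IL-6-stimulated wells · Benchmarks – IL-6-only wells as 100% reference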
STAT1 blocker – inhibitors of IFN-gamma induced STAT1 signaling; NIH 3T3 STAT1-luciferase reporter, luminescence; inhibition, % at 5.5 µM; 200,000 tested, 0.35% active;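 active means inhibition above a set limit, the mean inhibition across all tested compounds plus 3 SD, cut at about 34% in these data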
NF-kB neuron act – compounds increasing NF-kB expression in human neuronal cells. NF-kB reporter expression; active compounds read high. fold change at 12.5 µM. 190,000 tested, 1.6% active. AID 1239; in the data active means fold change above about 3.3
STAT3 blocker – reduces IL-6 driven STAT3 reporter signal | U3A cells, IL-6 STAT3-luciferase reporter, luminescence; host cell line lacks STAT1 | 190,000 tested, 0.89% active | inhibition, % at 5.5 µM;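 active means inhibition above the mean inhibition across all screened compounds plus 3 SD, cut at about 44% in these data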
STAT1 act – activators of IFN-gamma induced STAT1 signaling | NIH 3T3 STAT1-luciferase reporter, luminescence; 100% = IFN-gamma alone, no compound | activation (% of control), % at 5.5 µM | 200,000 tested, 2.6% active;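 active means activation above the screen-wide mean activation plus 3 SD, cut at about 130% in these data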
APP 5'UTR act – activates APP 5'UTR luciferase reporter; SH-SY5Y APP 5'UTR luciferase reporter, luminescence; zero percent = DMSO vehicle wells; activation, % at 2 µM; 190,000 tested, 1% active; AID 1276;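 active means activation above a set limit, based on mean plus 3 SD of controls, cut at about 140% in these data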
A number is an active result; 0 = inactive; - = no result given.

SMILES	STAT3 act	STAT1 blocker	NF-kB neuron act	STAT3 blocker	STAT1 act	APP 5'UTR act
N#C/C(=C\c1cn(CC(=O)N2CCCCC2)c2ccccc12)C(=O)NCc1ccc2c(c1)OCO2	0	0	0	0	0	0
Cc1c(C(=O)Oc2ccc(F)cc2)sc2ncn(Cc3cccc(F)c3)c(=O)c12	0	0	0	0	0	0
CCN(CC)S(=O)(=O)c1cc(C(=O)Nc2ccc(Cl)cn2)ccc1C	0	0	0	0	135	183
CCc1cccc(NC(=O)Cc2ccc(OC)c(OC)c2)c1	0	0	0	0	0	0
CCCCC(=O)Nc1cccn2ncnc12	0	0	0	0	0	0
C=CCn1c(C(C)NC(=O)c2cccc(C)c2)n[nH]c1=S (stereo unspecified)	0	0	3.3	0	0	0
Cn1c(=O)c(C(=O)Nc2cccnc2)c(O)c2ccccc21	133.5	0	-	0	0	0
COc1ccc(C(=O)NC(=O)NC2(C(Cl)(Cl)Cl)OCCO2)cc1	0	0	5.07	0	0	225.6
COC(=O)c1ccc(OCCOc2ccc(C(=O)OC)cc2)cc1	0	0	0	0	0	0
Cc1ccc(/C=C/C(=O)C2C(=O)c3ccccc3C2=O)cc1	0	0	0	60	0	0
CCOC(=O)c1c(-c2ccccc2)cn2c(C)cc(C)nc12	0	0	0	0	138.1	0
CCOC(=O)c1sc(SC)nc1N	0	0	0	0	0	0
CCCCn1nnc(NC(=O)c2cc3ccccc3o2)n1	0	0	0	0	135	0
Cc1cnc(NC(=O)CCCSc2nc3ccccc3s2)s1	135.3	0	0	0	0	0
Cc1[nH]c2ccccc2c1C(=O)CSC(=S)N(C)C	0	0	0	0	129.7	0
Cc1ccc(-c2nc3ccsc3c(=O)o2)cc1	0	0	0	0	128.8	0
Cc1ccc(C(=O)N/N=c2\sc3ccccc3n2C)cc1	0	0	0	0	0	0
CN(CCc1ccccn1)C(=O)CCC1CCCN(C(=O)NC2CCCCC2)C1 (stereo unspecified)	0	0	-	0	0	0
CCCC(=O)Nc1cnc(NC(=O)c2cccc(F)c2)cc1C	0	0	0	0	0	172.9
CC(C)(C)C(=O)Nc1cccc(-c2nc3ccccc3c(=O)o2)c1	0	0	0	0	0	0
CC(=O)NCCc1cc2ccc(C)c(C)c2[nH]c1=O	0	0	0	0	0	0
O=C(NCC1CCCO1)c1cc(-c2ccccc2)on1 (stereo unspecified)	0	0	7.8	0	140	0
Cc1cc(C(=O)COC(=O)c2ccccc2O)c(C)n1Cc1cccs1	0	75	0	104	0	0
Cc1ccc(Nc2nc(=O)c3cccnc3s2)cc1	143.8	0	4.32	0	137.4	0
CC(=O)c1c(C)[nH]c(C(=O)NC(C)c2ccccc2)c1C (stereo unspecified)	0	0	0	0	0	0
SMILES	STAT3 act	STAT1 blocker	NF-kB neuron act	STAT3 blocker	STAT1 act	APP 5'UTR act
CCN1CCN(c2ccc(NC(=O)c3ccc([N+](=O)[O-])o3)cc2Cl)CC1	0	0	0	0	148	0
Cc1ccc(C(=O)c2sc3nc4c(cc3c2N)CCC4)cc1	0	0	0	0	0	192
COc1ccc(CCNC(=O)c2ccc(-c3ccc([N+](=O)[O-])cc3)o2)cc1OC	0	0	0	0	0	0
COc1ccc(C(=O)c2sc3nc(-c4ccccc4)ccc3c2N)cc1	0	0	0	0	0	0
O=C(COc1ccc(Cc2ccccc2)cc1)c1ccc(F)cc1	0	0	0	0	0	0
O=C(Nc1ccccc1C(=O)O)c1ccc(Cl)c(S(=O)(=O)N2CCOCC2)c1	0	51	0	0	0	0
CCOc1ccc(S(=O)(=O)NCc2ccccn2)cc1	0	0	0	0	0	0
CCOC(=O)c1sc2nc(SCC(=O)N(CC)CC)n(CCCN3CCCC3=O)c(=O)c2c1C	0	0	0	0	0	0
Nc1nc(-c2ccc3c(c2)CCCC3)cs1	0	0	5.3	0	136	0
O=[N+]([O-])c1cccc(-c2nc(-c3ccccc3)no2)c1	140	0	3.8	0	138	0
Cc1cccc(/C(N)=N/OC(=O)c2ccc3c(c2)OCO3)c1	0	0	4.3	0	145	192
C#CC(=O)N(c1cc(OC)ccc1OC)C(C(=O)NC1CCCC1)c1cccs1 (stereo unspecified)	0	74.7	0	114.4	0	0
CC1CCc2c(C(=O)Nc3nccs3)csc2C1 (stereo unspecified)	0	0	4.12	0	0	0
Cc1ccc(C(=O)Cn2ncsc2=N)cc1	0	0	0	0	130.4	0
N=C1C(c2ccccc2)=C(O)CN1c1cccc(O)c1	0	0	0	0	0	0
CC1CCCC(n2c(=S)[nH]c3ccccc3c2=O)C1C (stereo unspecified)	0	0	0	0	0	0
c1ccc(CCNc2nc3ccccc3s2)cc1	0	0	0	0	0	0
COc1ccc(CC(=O)N(CC2CCCO2)c2nc3ccccc3s2)cc1 (stereo unspecified)	0	0	0	0	0	0
CC(NC(=O)C1CCC(CNS(=O)(=O)c2ccccc2)CC1)c1ccc2c(c1)OCCO2 (stereo unspecified)	0	0	0	0	0	0
Clc1cc(Br)ccc1OCCOCCN1CCOCC1	0	0	3.6	0	0	0
COc1ccc2nc(N=Nc3ccc(N(C)C)cc3)sc2c1	0	53.0	0	44.5	0	0
Brc1ccccc1Cn1c(-c2cscn2)nc2ccccc21	0	0	0	0	0	0
CC(C)(O)C#Cc1ccc(CN2CCN(Cc3ccsc3)C(CCO)C2)cc1 (stereo unspecified)	0	0	3.8	0	0	0
O=c1c2cc(-c3ccccc3)sc2ncn1-n1cccc1	0	0	0	0	129.1	0
C#CC(=O)N(c1cccc(OC)c1)C(C(=O)NC1CCCC1)c1cccs1 (stereo unspecified)	0	43.5	0	109.7	0	0
SMILES	STAT3 act	STAT1 blocker	NF-kB neuron act	STAT3 blocker	STAT1 act	APP 5'UTR act
Cc1cc(N2CCC(C)CC2)n2ncc(-c3ccccc3)c2n1	0	0	0	0	132	194
Cc1cccc(NC(=O)Cc2noc3ccccc23)c1	0	0	0	0	140	0
Cc1cnc(NC(=O)c2cncc(Br)c2)s1	0	0	4	0	136	181
Cc1cnc(Nc2nc3ccccc3o2)nc1C(=O)Nc1cccc(C(F)(F)F)c1	0	0	0	0	0	0
CC(=O)c1ccc(NC(=O)Nc2ccc(Cl)cc2)cc1	0	0	3.6	0	133	166
CCn1cc(/C=N/N=C2\CCC3C4CCc5cc(O)ccc5C4CC[C@]23C)c(C)n1 (stereo partly specified)	0	0	0	0	0	0
COc1ccccc1OCCn1c(=O)n(C)c2ccccc21	0	0	0	0	0	0
